Source: PubChem
CHT allo act: CHT positive allosteric modulators, primary screen, cell-based, membrane potential dye, choline EC20; High affinity choline transporter 1 (Homo sapiens), Q9GZV3; CHT-expressing cells; hits give high values; LV-AA mutant CHT in HEK293 cells; B-score at 10 µM; 310,000 compounds, 0.49% hits; AID 488977, 2010;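 active = initial fluorescence not abnormally high and integrated response B-score, plate-corrected, over 3 SD above library mean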
CHT inh: inhibitors of human choline transporter CHT. 310,000 compounds, 0.86% hits. B-score at 10 µM. High affinity choline transporter 1 (Homo sapiens), Q9GZV3. AID 488975, 2010. CHT-expressing cells, membrane potential dye, choline response; hits give low values;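 active = B-score over 3 SD under the library average, and starting fluorescence ratio not unusually high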;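 also: choline stimulus applied at its EC90 after an EC20 pre-addition; B-score computed on integrated fluorescence ratio after choline addition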
PHOSPHO1 inh: PubChem AID 1565. Phosphoethanolamine/phosphocholine phosphatase (Homo sapiens), Q8TCT1. recombinant PHOSPHO1, absorbance phosphatase assay. inhibition, % at 13.3 µM. 290,000 compounds, 1.1% hits; in the data active = inhibition above about 60%
Target sequence (Q8TCT1 whole entry, looked up): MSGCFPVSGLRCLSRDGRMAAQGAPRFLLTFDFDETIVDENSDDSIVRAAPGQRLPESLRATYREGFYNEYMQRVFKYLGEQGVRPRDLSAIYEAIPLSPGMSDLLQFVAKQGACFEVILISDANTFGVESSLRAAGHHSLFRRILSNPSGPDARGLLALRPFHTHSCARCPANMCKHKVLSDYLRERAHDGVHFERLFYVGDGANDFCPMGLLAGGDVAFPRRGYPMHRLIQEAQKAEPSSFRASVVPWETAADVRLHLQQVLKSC
Hep lipid drop: inhibitors of hepatocyte lipid droplet formation, primary screen, imaging, high-throughput imaging, BODIPY stain | AML12 mouse hepatocytes, oleate lipid droplets | inhibition, % at 6.5 µM | 240,000 compounds, 0.4% hits;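 active = lipid droplet intensity inhibited by at least 50%, with more than 500 cells counted; inconclusive = wells with under 300 cells, treated as cytotoxic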
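Assay system: AML12 hepatocytes (mouse); Probe or stimulus: oleic acid at 100 µM to induce lipid droplet formation; Dosing: compound at 6.5 µM only; Schedule: compound with oleate, overnight; Detection: fluorescence imaging, 20x objective, two fields per well; Measure: % inhibition of lipid droplet signal.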
HSF1 inhib: HSF1 inhibitors in luciferase reporter cells, primary screen, cell-based, NIH3T3, luminescence. activity change, negative = inhibition, % at 7.5 µM (by protocol). 300,000 compounds, 0.77% hits. NIH3T3-HGL HSE-luciferase, MG132-induced, luminescence 8 h; hits give low values;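 active = more than half of replicate wells show activity change below -50%, luminescence cut by over half; inconclusive = some wells, but at most half, below -50%; inactive = no replicate well below -50%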;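 also: luciferase reports HSF-1 transcriptional activity via heat shock element; 0% = median of DMSO wells and -100% = zero luminescence signal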
HSF1 activator: HSF-1 activators, primary screen, NIH3T3-HGL cells, MG132 stress, luminescence, single point. activation, % at 9 µM. NIH3T3-HGL HSF-1 luciferase reporter, 8 h; 100% = twice DMSO control signal. 300,000 compounds, 1.7% hits;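 active = mean replicate activation of at least 50% with a set share of replicates each reaching 50%; inconclusive = only one of those two conditions met; inactive = mean below 50% and too few replicates reaching it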;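 also: 0% = median of the neutral control wells and 100% = twice that signal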
Starred values were filed as active, the others as inactive; i = inactive; u = inconclusive; x = no result given. Sampled rows, rich in hits. Any-hit rate of the full collection: about 4.9%.

SMILES	CHT allo act	CHT inh	PHOSPHO1 inh	Hep lipid drop	HSF1 inhib	HSF1 activator
Cc1ccc(C=Nc2ccccc2C(N)=O)cc1	i	i	-1.7	-4.0	54.9	66.0*
CCn1c(SCC(=O)N2CCOCC2)nnc1C(C)NC(=O)c1ccccc1 (configuration not stated)	i	i	62.8*	-3.4	4.4	23.4
O=C(OCC(=O)N1CCN(C(=O)c2ccco2)CC1)c1cc(-c2ccco2)nc2ccccc12	i	i	68.9*	x	-4.4	-16.6
CCN1CCN(CCCNC(=O)c2ccc3c(Cl)c4c(nc3c2)CCCC4)CC1	i	i	34.4	-2.9	72.7	96.7*
Cc1ccc(-c2nc3ccccc3s2)cc1NC(=S)NC(=O)/C=C/c1ccco1	i	i	16.9	x	45.7	65.5*
CC1CN(CC(=O)Nc2ccc(S(N)(=O)=O)cc2)CC(C)O1 (configuration not stated)	i	i	24.1	9.7	-11.2	-17.3
COc1cc(NC(=O)c2cc3nc(C4CC4)cc(C(F)(F)F)n3n2)c(OC)cc1Cl	i	i	60.1*	x	-1.7	2.5
Cc1ccc2nc(C)cc(C(=O)OCC(=O)Nc3cccnc3Cl)c2c1	i	i	60.9*	6.6	0.2	-3.1
COc1cc(OC)c2c(-c3ccccc3)cc(=O)oc2c1C(CC(=O)N1CCCC1)c1ccc2c(c1)OCO2 (configuration not stated)	i	i	39.7	-31.4	14.9	5.5
CCn1c(CC(=O)Nc2ccccc2F)nnc1SCC(=O)NC1CCCCC1	i	i	21.7	12.5	2.5	-1.5
Cc1ccc(OCCCC(=O)Nc2ccc(S(=O)(=O)Nc3ccccn3)cc2)cc1	i	i	41.1	1.7	-33.9	-44.9
CCOC(=O)C1CCN(S(=O)(=O)c2ccc3c(c2)N(C(C)=O)CC(C)S3)CC1 (configuration not stated)	i	i	22.3	-16.0	1.9	3.5
CCCCOc1ccc(-c2c(C#N)c(N)[nH]c(=S)c2C#N)cc1	i	i	-95.3	5.1	-1.0	-19.9
CC(C)c1csc(CN2CCC(CO)(Cc3cccc(F)c3)CC2)n1	i	i	32.8	1.1	0.0	5.1
O=c1[nH]c(SCc2ccccc2Cl)nc2c1cnn2-c1ccccc1	i	i	2.0	21.4	-0.4	4.9
O=C(CSc1nc(-c2ccc(F)cc2)cs1)NC(=O)NCc1ccco1	i	i	79.4*	x	1.6	3.9
O=S(=O)(c1ccc(Cl)s1)N1CCCc2cccc(O)c21	i	i	21.0	-5.7	69.7	116.0*
CCOC(=O)CC1C(=O)NCCN1S(=O)(=O)c1cc(Cl)c(Cl)cc1Cl (configuration not stated)	i	i	46.1	x	34.8	u
Nc1c(-c2cccc(Cl)c2)cnc2c(-c3ccccc3)cnn12	i	i	32.6	6.2	25.6	64.4*
CCOC(=O)C1CCCN(CC(=O)Nc2c(C(=O)OC)[nH]c3ccccc23)C1 (configuration not stated)	i	i	19.3	x	15.7	59.7*
c1ccc(Cc2nc3ccccc3o2)cc1	i	i	0.2	2.8	-80.6*	-83.8
O=C(Nc1ccc(N2CCOCC2)cc1)c1ccc2nc(-c3ccco3)c(-c3ccco3)nc2c1	i	i	-26.0	13.3	-5.5	-4.8
Cc1ccccc1NC1(C#N)C(=O)Nc2ccccc21 (configuration not stated)	i	i	6.1	5.1	1.0	-0.5
Cc1cccc(N(C(=O)CNC(=O)c2ccco2)C(C(=O)NC2CCCC2)c2ccncc2)c1C (configuration not stated)	i	i	-13.0	-8.5	0.5	6.5
Cc1cccc2nc(CNC(=O)C3CCC(=O)N(Cc4ccccc4F)C3)cn12 (configuration not stated)	i	i	18.5	4.6	-5.1	-23.6
SMILES	CHT allo act	CHT inh	PHOSPHO1 inh	Hep lipid drop	HSF1 inhib	HSF1 activator
Cc1ccc(NC(=O)C(=O)c2ccc(C)cc2)cc1	i	i	30.4	3.8	19.3	61.2*
CC(NC(=O)/C(=C/c1ccc(OC(F)F)cc1)c1ccccc1)c1ccccc1 (configuration not stated)	i	i	8.6	0.0	-4.7	11.7
S=C(Nc1ccc(Cl)cc1)NC1CCN(Cc2ccccc2)CC1	i	i	-14.1	-0.9	0.6	8.6
CCN(CC)c1ccc2c(C)c(CN3CCOCC3)c(=O)oc2c1	i	i	11.0	x	3.6	-3.2
COCCn1c(C)cc(C(=O)CSc2nc3ccccc3o2)c1C	i	i	97.8*	x	12.2	21.9
O=C(/C=C/c1ccc2c(c1)OCO2)c1ccc[nH]1	i	i	28.4	-4.0	25.5	62.3*
O=S(=O)(Nc1ncccn1)c1ccc(NC(=S)Nc2ccc(Cl)cc2)cc1	i	i	28.5	5.7	20.2	55.7*
CCN1CCc2c(OCC(=O)Nc3cccc(C)c3)cccc2C1=O	i	i	26.7	6.3	-6.6	-7.3
CCC(C)(C)C1CCc2c(sc(NC(=O)c3ccccc3C(=O)O)c2C#N)C1 (configuration not stated)	i	-7.71*	12.1	-7.2	-2.1	22.4
CCCCC(=O)Nc1c(-c2cccc(OC)c2)c(=O)c2ccccc2n1C	i	i	36.0	-14.8	2.7	-8.0
N=C1S/C(=C\c2ccco2)C(=O)N1c1nccs1	i	i	-14.2	-1.2	112.9	97.8*
COc1ccc(OCc2cc(C(=O)NC3CCOC(C)(C)C3)no2)c2ccccc12 (configuration not stated)	i	i	23.3	-10.7	48.9	93.1*
Cc1ccc(S(=O)(=O)NCC(=O)NCc2cc(=O)n(C)c(=O)n2C)cc1	i	i	22.4	7.5	-7.6	-14.0
CCCNC(=O)Cn1cnc2sc(C(=O)N3CCN(Cc4ccc5c(c4)OCO5)CC3)c(C)c2c1=O	i	i	-0.6	-2.6	-2.0	-8.0
Fc1ccccc1CSc1nnc(-c2cccs2)o1	i	i	-10.0	x	41.9	67.5*
Cc1[nH]n(-c2ccccc2)c(=O)c1C(C[N+](=O)[O-])c1ccc(F)cc1 (configuration not stated)	i	i	3.8	-21.4	238.1	281.7*
Cc1cc(O)ccc1Nc1nc2ccccc2nc1Nc1ccc(O)cc1C	i	i	97.1*	x	11.8	31.3
Cc1ccnc(NC(=O)c2ccc3c(c2)S(=O)(=O)c2ccccc2C3=O)c1	i	i	24.8	15.0	0.5	-3.8
Cc1ccc(NC(=O)/C(=C\c2cccs2)NC(=O)c2ccccc2)cc1	i	i	-4.0	6.4	0.0	1.3
C=CCNc1nnnc2c1sc1nc(N3CCOCC3)c3c(c12)CCCC3	i	i	28.3	5.9	-68.4*	-74.5
CCCCN(CC)C(=O)c1cc2cc3ccc(Cl)cc3nc2o1	i	i	30.8	-1.7	3.4	23.5
CC1CN(C(=O)CCNS(=O)(=O)c2ccc(Br)cc2)CC(C)O1 (configuration not stated)	i	i	x	x	-1.9	-6.9
